Results on seven molecules are retold here after ChEMBL document CHEMBL1134384, “Development of new carboxylic acid-based MMP inhibitors derived from functionalized propargylglycines” (J Med Chem, 2001).

≈ marks a conversion by molar mass, not a printed value.

Data set [1] concerns the target Stromelysin-1 (Homo sapiens, UniProt P08254). Description: Inhibitory activity against human matrix metalloprotease-3 (MMP-3) ([…]).
A short description of data set [2]: Half life was determined in fasted rats using cassette dosing technique. It is filed as ADME, organism-based. To be noted: rat, in vivo. The procedure, abridged:
(§1)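 Fasted rats (n = 3/4) received cassette doses of 4–5 compounds per experiment at 1–5 mg/kg of each inhibitor. Each study included a control compound previously characterized in a single-compound experiment, to validate the data set and detect problems such as saturation of elimination.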

In data set [3] the target is T1, Interstitial collagenase (Homo sapiens, UniProt P03956).
T1 sequence (P03956 whole entry): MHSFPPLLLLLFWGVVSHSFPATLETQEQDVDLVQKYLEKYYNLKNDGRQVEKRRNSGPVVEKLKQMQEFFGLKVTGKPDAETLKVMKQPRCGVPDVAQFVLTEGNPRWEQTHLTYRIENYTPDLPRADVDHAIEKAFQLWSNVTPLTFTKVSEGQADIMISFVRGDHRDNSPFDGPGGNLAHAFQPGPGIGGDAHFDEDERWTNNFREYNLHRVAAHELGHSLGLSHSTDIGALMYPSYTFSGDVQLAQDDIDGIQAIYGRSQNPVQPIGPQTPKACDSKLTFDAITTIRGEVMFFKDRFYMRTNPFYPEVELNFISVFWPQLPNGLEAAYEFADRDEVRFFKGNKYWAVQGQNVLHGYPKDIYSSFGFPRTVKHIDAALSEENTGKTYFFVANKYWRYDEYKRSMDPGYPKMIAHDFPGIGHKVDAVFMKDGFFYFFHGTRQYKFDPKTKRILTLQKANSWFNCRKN
Description: Inhibitory activity against human matrix metalloprotease-1 in quenched fluorescence assay at […]. In short, it runs like this:
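Quenched fluorescence assay using truncated human recombinant enzymes expressed in E. coli, at final concentrations of 8 nM for MMP-1 and 16 nM for MMP-3. Substrate was Mca-Pro-Leu-Gly-Leu-Dpa-Ala-Arg-NH₂ at 4 μM, at 25 °C, in 50 mM Tris pH 7.5, 0.2 M NaCl, 5 mM CaCl₂, 0.02% Brij-35. Fluorescence (ex 328/em 393 nm) was read kinetically for 30 min. Eight inhibitor concentrations were tested and IC50 was fitted from Vi/V0.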

Data set [4] deals with T2, Collagenase 3 (Homo sapiens, UniProt P45452). Description: Inhibitory activity against human matrix metalloprotease-13 in quenched fluorescence assay at pH 7.4.
Data set [5] has as its target 72 kDa type IV collagenase (Homo sapiens, UniProt P08253). Description: Inhibitory activity against matrix metalloprotease-2 (MMP-2) in quenched fluorescence assay at […]. The procedure, abridged:
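Full-length human recombinant proMMP-2 from CHO cells was activated with 1 mM APMA for 45 min and used at 1 nM final. Cleavage of 4 μM Mca-Pro-Leu-Gly-Leu-Dpa-Ala-Arg-NH₂ was followed at 25 °C in Tris pH 7.5/NaCl/CaCl₂/Brij-35 buffer, with fluorescence read kinetically for 30 min. IC50 came from 8 inhibitor concentrations.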

Data set [6] can be described thus: Solubility was determined at a pH of […]. It is filed as physicochemical. To be noted: pH 7.
Data set [7] in a line: Bioavailability in rat (fasted) using cassette dosing. The data set is classed as ADME, organism-based. The following applies: in vivo. The procedure, abridged: as §1
The target of data set [8] is T2, Collagenase 3. The data set is described as follows: Inhibition of human matrix metalloprotease-13 at pH 7.4.

Chain of 72 kDa type IV collagenase (P08253 whole entry): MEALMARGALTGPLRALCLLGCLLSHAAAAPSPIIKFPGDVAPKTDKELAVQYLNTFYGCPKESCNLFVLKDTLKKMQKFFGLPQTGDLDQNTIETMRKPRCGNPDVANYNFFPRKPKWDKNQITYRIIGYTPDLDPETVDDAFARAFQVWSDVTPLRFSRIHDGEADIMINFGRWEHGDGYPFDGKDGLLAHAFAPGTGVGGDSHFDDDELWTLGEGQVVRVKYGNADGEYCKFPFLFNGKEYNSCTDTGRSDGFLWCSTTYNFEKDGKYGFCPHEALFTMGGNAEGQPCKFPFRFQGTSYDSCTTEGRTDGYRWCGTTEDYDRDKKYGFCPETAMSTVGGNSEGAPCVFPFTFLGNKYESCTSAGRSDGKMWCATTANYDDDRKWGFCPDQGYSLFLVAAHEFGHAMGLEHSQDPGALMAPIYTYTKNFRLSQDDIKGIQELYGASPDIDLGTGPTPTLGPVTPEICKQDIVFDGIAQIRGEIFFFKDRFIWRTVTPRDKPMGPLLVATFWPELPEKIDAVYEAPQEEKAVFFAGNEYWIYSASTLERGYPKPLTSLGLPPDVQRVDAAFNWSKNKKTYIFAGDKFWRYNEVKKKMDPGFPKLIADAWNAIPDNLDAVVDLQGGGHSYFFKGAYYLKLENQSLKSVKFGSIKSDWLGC
Chain of Stromelysin-1 (P08254 whole entry): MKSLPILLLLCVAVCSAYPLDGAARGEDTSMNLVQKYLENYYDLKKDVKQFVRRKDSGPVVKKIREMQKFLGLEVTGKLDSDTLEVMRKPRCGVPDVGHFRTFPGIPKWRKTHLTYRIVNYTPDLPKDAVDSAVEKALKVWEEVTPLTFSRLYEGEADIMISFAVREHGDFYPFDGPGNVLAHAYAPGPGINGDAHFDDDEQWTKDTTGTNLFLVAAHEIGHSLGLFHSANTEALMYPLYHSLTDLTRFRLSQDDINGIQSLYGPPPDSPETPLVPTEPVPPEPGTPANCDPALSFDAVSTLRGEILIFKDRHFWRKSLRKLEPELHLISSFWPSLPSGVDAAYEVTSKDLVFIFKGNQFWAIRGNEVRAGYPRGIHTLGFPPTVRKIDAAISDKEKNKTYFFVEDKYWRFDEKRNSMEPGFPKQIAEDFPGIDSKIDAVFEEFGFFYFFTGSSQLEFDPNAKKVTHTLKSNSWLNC

By IC50 is commonly meant the concentration that gives 50% inhibition. High values mean weaker potency in that assay, low ones greater potency in that assay. As usually defined, the half-life is how long it takes for the measured level to halve. Read a high half-life as slow decline. One may read the solubility as the dissolved amount per volume that the medium holds. What is called bioavailability is the share of a dose that reaches the circulation, judged against a reference dose that is usually intravenous. A higher bioavailability goes with good availability. As for `COc1ccc(C#Cc2ccc(S(=O)(=O)NC(CC#Cc3ccccc3)C(=O)O)cc2)cc1` (centres undefined), the IC50 was 4360 nM in data set [1], greater than 10000 nM in data set [3], 35 nM in data set [4] and 9 nM in data set [5]. Besides, the half-life in data set [2] was 0.7 h. Moreover, the solubility in data set [6] is 20 µg/mL (≈ 0.0435 mM). The same molecule had a bioavailability in data set [7] of 26%.
Consider `O=C(Nc1ccc(S(=O)(=O)NC(CC#CCN2CCOCC2)C(=O)O)cc1)c1ccc(Br)cc1` (centres undefined), for which the IC50 in data set [1] was 17400 nM; in data set [3] it was greater than 10000 nM; in data set [4], 344 nM; in data set [5], 12 nM. Also, the solubility in data set [6] was 4400 µg/mL (≈ 7.99 mM).
`COc1ccc(C#Cc2ccc(S(=O)(=O)NC(CC#CCN3CCOCC3)C(=O)O)cc2)cc1` (centres undefined): the values for the IC50 in data set [1] and in data set [5] were 6600 nM and 28 nM, respectively. The molecule further showed a half-life in data set [2] of 3.6 h. The solubility in data set [6] turned out to be 151000 µg/mL (≈ 313 mM). This molecule also yielded a bioavailability in data set [7] of 12%.
As to `COc1ccc(-c2ccc(S(=O)(=O)NC(CC#Cc3ccccc3)C(=O)O)cc2)cc1` (centres undefined), the IC50 in data set [1] stood at 2280 nM; in data set [3], 2000 nM; in data set [4], 21 nM; in data set [5] it was 12 nM. The half-life in data set [2] is 1.7 h. The molecule further displayed a solubility in data set [6] of 20 µg/mL (≈ 0.0459 mM). Further, the bioavailability in data set [7] came to 49%.
For the molecule `COc1ccc(C#Cc2ccc(S(=O)(=O)NC(CC#Cc3ccccc3)C(=O)O)s2)cc1` (centres undefined), the IC50 turned out to be 10100 nM in data set [1], 46 nM in data set [5] and 145 nM in data set [8].
On to `COc1ccc(-c2ccc(S(=O)(=O)NC(CC#Cc3cccc(N4CCOCC4)c3)C(=O)O)cc2)cc1` (centres undefined), for which the IC50 in data set [1] came to 3520 nM; in data set [3], 3660 nM; in data set [4], 24 nM; in data set [5], 16 nM. This molecule had a half-life in data set [2] of 0.1 h. Also, the concentration in solution in data set [6] (solubility) came to 580 µg/mL (≈ 1.11 mM). The molecule also gave a bioavailability in data set [7] of 7%.
In the case of `COCC#CCC(NS(=O)(=O)c1ccc(-c2ccc(Br)cc2)cc1)C(=O)O` (centres undefined), the IC50 in data set [1] is 3330 nM; in data set [3] it was 24800 nM; in data set [4] it was 147 nM; in data set [5] it was 17 nM. Further, the solubility in data set [6] worked out at 12000 µg/mL (≈ 26.5 mM).
